Assay results taken from article PMC6146878 (Molecules : A Journal of Synthetic Chemistry and Natural …, 2003).

Test: Interaction with DPPH
How it was run: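 DPPH 0.1 mM in absolute ethanol mixed with an equal volume of test compound in ethanol (0.1 mM); ethanol-only control. Kept at room temperature; absorbance at 517 nm recorded after 20 and 60 min. At least triplicate.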

Row | Compound | DPPH (0.1 mmol/L) 20min [%]
1 | CC(=O)Oc1ccccc1C(=O)O [ASA, Acetyl salicylic acid] | 80.5
2 | CC(Cc1ccc(O)c(O)c1)C(C)Cc1ccc(O)c(O)c1 (centres unmarked) [NDGA, nor-dihydroguaeretic acid] | 94
